SMILES strings stand for the structures.

A word on the IC50: it is the concentration that gives 50% inhibition. A lower IC50 goes with greater potency in that assay.

In series [1] the test system is Plasmodium falciparum. The experiment in a line: Antiplasmodial activity against chloroquine-sensitive Plasmodium falciparum NF54 by LDH assay. It counts as functional. Summed up:
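In vitro test on the chloroquine-sensitive NF54 strain of P. falciparum, read out by the lactate dehydrogenase assay. Reported as IC50. Chloroquine and artesunate were included as reference drugs in all experiments.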

The next series has as its system CHO. In words: Cytotoxicity against CHO cells. It counts as cell-based. The note with it: Cricetulus griseus.
Series [2] in a line: Selectivity index, ratio of IC50 for CHO cells to IC50 for chloroquine-sensitive Plasmodium falciparum NF54. The following applies: hamster, read-out: Ratio IC50. It counts as toxicity. Summed up:
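IC50 against Chinese hamster ovary cells (cytotoxicity) was divided by IC50 against P. falciparum NF54. NF54 IC50 came from the lactate dehydrogenase assay, with chloroquine and artesunate as references.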

The test system of series [3] is Plasmodium falciparum. In words: Potency index, ratio of fusidic acid IC50 to compound IC50 for chloroquine-resistant Plasmodium falciparum K1. It counts as functional.
Series [4] relates to Plasmodium falciparum. The experiment in a line: Antiplasmodial activity against chloroquine-resistant Plasmodium falciparum K1 by [3H]hypoxanthine incorporation assay. It counts as functional. Summed up: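 Multidrug-resistant K1 strain of P. falciparum tested in vitro with a modified [3H]hypoxanthine incorporation assay. IC50 determined. Chloroquine and artesunate served as reference drugs in every experiment.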

In series [5] the test system is Plasmodium falciparum. In words: Potency index, ratio of fusidic acid IC50 to compound IC50 for chloroquine-sensitive Plasmodium falciparum NF54. It counts as functional. Put shortly:
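Chloroquine-sensitive P. falciparum NF54 was tested with the lactate dehydrogenase assay, using chloroquine and artesunate as reference drugs. The index is fusidic acid's IC50 divided by the compound's IC50, both against NF54.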

Take `CCCCCCCCCCCCNC(=O)/C(CCC=C(C)C)=C1\[C@@H](OC(C)=O)C[C@@]2(C)[C@H]1C[C@@H](O)[C@H]1[C@@]3(C)CC[C@@H](O)[C@@H](C)[C@@H]3CC[C@@]12C`: the IC50 in the series with Plasmodium falciparum [1] was 1.2 µM; in the series on CHO it was above 146 µM; in the series with Plasmodium falciparum [4], 1.5 µM. In addition, the selectivity ratio in series [2] was above 122. In addition, the “Ratio IC50” value with Plasmodium falciparum [3] was 5 - 17; with Plasmodium falciparum [5], 4 - 49.

For the molecule `CCCCOC(=O)/C(CCC=C(C)C)=C1\[C@@H](OC(C)=O)C[C@@]2(C)[C@H]1C[C@@H](O)[C@H]1[C@@]3(C)CC[C@@H](O)[C@@H](C)[C@@H]3CC[C@@]12C`, the concentration for half-maximal inhibition (IC50) in the series on Plasmodium falciparum [1] stood at 2.9 µM; in the series on CHO, 37.4 µM; with Plasmodium falciparum [4], 1.5 µM. In series [2], the selectivity ratio amounted to 13. Also, the results for the “Ratio IC50” value in the series with Plasmodium falciparum [3] and in the series with Plasmodium falciparum [5] were 5 - 17 and 4 - 49, respectively.

`CC(=O)O[C@H]1C[C@@]2(C)[C@@H](C[C@@H](O)[C@H]3[C@@]4(C)CC[C@@H](O)[C@@H](C)[C@@H]4CC[C@@]32C)/C1=C(\CCC=C(C)C)C(=O)Oc1cccc(Br)c1`: the IC50 with Plasmodium falciparum [1] was 2.6 µM; with CHO, 98.3 µM; in the series on Plasmodium falciparum [4], 1.6 µM. The selectivity ratio in series [2] amounted to 38. Further, the entries for the “Ratio IC50” value in the series with Plasmodium falciparum [3] and in the series on Plasmodium falciparum [5] were 5 - 17 and 4 - 49, respectively.

Consider `CC(=O)O[C@H]1C[C@@]2(C)[C@@H](C[C@@H](O)[C@H]3[C@@]4(C)CC[C@@H](O)[C@@H](C)[C@@H]4CC[C@@]32C)/C1=C(\CCC=C(C)C)C(=O)Oc1ccc(Br)cc1`, for which the IC50 came out at 2.1 µM with Plasmodium falciparum [1], 95.3 µM in the series on CHO and 1.6 µM in the series with Plasmodium falciparum [4]. In addition, the selectivity ratio in series [2] was found to be 45. In addition, the “Ratio IC50” value is reported as 12 - 14 in the series on Plasmodium falciparum [3] and 20 - 28 in the series on Plasmodium falciparum [5].

On to `CCCCCCCCCCCCCCOC(=O)/C(CCC=C(C)C)=C1\[C@@H](OC(C)=O)C[C@@]2(C)[C@H]1C[C@@H](O)[C@H]1[C@@]3(C)CC[C@@H](O)[C@@H](C)[C@@H]3CC[C@@]12C`, for which the IC50 is above 100 µM with Plasmodium falciparum [1], above 140 µM in the series on CHO and above 14 µM with Plasmodium falciparum [4].

For `CCCCCCCCCCCCOC(=O)/C(CCC=C(C)C)=C1\[C@@H](OC(C)=O)C[C@@]2(C)[C@H]1C[C@@H](O)[C@H]1[C@@]3(C)CC[C@@H](O)[C@@H](C)[C@@H]3CC[C@@]12C`, the half-maximal inhibitory concentration (IC50) in the series on Plasmodium falciparum [1] was above 100 µM; with CHO it was above 146 µM; in the series with Plasmodium falciparum [4], above 14.6 µM.

In the case of `CCCCCCCCCCCCCCCCNC(=O)/C(CCC=C(C)C)=C1\[C@@H](OC(C)=O)C[C@@]2(C)[C@H]1C[C@@H](O)[C@H]1[C@@]3(C)CC[C@@H](O)[C@@H](C)[C@@H]3CC[C@@]12C`, the concentration for half-maximal inhibition (IC50) was above 100 µM in the series on Plasmodium falciparum [1], above 135 µM in the series on CHO and above 13.5 µM in the series with Plasmodium falciparum [4].

For `CCCCCCCCCCCCCCCCOC(=O)/C(CCC=C(C)C)=C1\[C@@H](OC(C)=O)C[C@@]2(C)[C@H]1C[C@@H](O)[C@H]1[C@@]3(C)CC[C@@H](O)[C@@H](C)[C@@H]3CC[C@@]12C`, the IC50 in the series with Plasmodium falciparum [1] was above 100 µM; in the series with CHO it was above 135 µM; in the series with Plasmodium falciparum [4], above 13.5 µM.

Regarding `CC(=O)O[C@H]1C[C@@]2(C)[C@@H](C[C@@H](O)[C@H]3[C@@]4(C)CC[C@@H](O)[C@@H](C)[C@@H]4CC[C@@]32C)/C1=C(\CCC=C(C)C)C(=O)Oc1cc(F)cc(F)c1`, the IC50 with Plasmodium falciparum [1] worked out at 4.7 µM; in the series on CHO, 96.7 µM. Also, the selectivity ratio in series [2] was 21. The “Ratio IC50” value with Plasmodium falciparum [3] is reported as 5 - 17; with Plasmodium falciparum [5] it was 4 - 49.

For `C[C@H]1[C@H](OC(=O)CCC(=O)O)O[C@@H]2O[C@@]3(C)CC[C@H]4[C@H](C)CC[C@@H]1[C@@]24OO3` [ARTESUNATE], the IC50 with Plasmodium falciparum [1] is 0.0093 µM; in the series with Plasmodium falciparum [4], 0.0026 µM.

As to `CC[C@H]1CN2CCc3cc(OC)c(OC)cc3[C@@H]2C[C@@H]1C[C@H]1NCCc2cc(OC)c(OC)cc21` [EMETINE], in the series with CHO, the half-maximal inhibitory concentration (IC50) came to 0.178 µM.
